The values that follow come from ChEMBL document CHEMBL4043076, “Hormonemate Derivatives from Dothiora sp., an Endophytic Fungus” (J Nat Prod, 2017).

Common to all, as to type: functional, cell-based
The subject of one experiment is MIA PaCa-2. Briefly: Cytotoxicity against human MIAPaCa2 cells assessed as reduction in cell viability incubated for 24 hrs by MTT assay. The conditions noted are these: MIA PaCa-2, 24 h. The procedure, abridged: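 MiaPaca_2 (ATCC CRL-1420) cultured in DMEM with 10% FBS, 2.5% horse serum, 1% L-glutamine and 1% penicillin/streptomycin at 37 °C, 5% CO2. Seeding was 20000 cells/well for the 24 h assay. Compounds were tested in triplicate over 10 two-fold dilutions from a 40 μg/mL top concentration, with 0.5% DMSO as negative control. MTT reduction was used for IC50.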
(In general: Tetrazolium assays rely on reduction of a dye to a coloured formazan, in cell work by metabolically active cells.)

The test system of another experiment is HepG2. Description: Cytotoxicity against human HepG2 cells assessed as reduction in cell viability incubated for 24 hrs by MTT assay. The conditions noted are these: HepG2, 24 h. The procedure, abridged: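 HepG2 (ATCC) grown in Eagle's MEM with 10% FBS, 2 mM L-glutamine, 1 mM sodium pyruvate and 100 μM nonessential amino acids at 37 °C, 5% CO2. Seeded at 20000 cells/well for the 24 h assay. Compounds were run in triplicate at 10 two-fold dilutions from 40 μg/mL, with 0.5% DMSO maximum. Viability was read by MTT reduction and IC50 determined.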

The next experiment deals with MCF7. Briefly: Cytotoxicity against human MCF7 cells assessed as reduction in cell viability incubated for 24 hrs by MTT assay. The settings on record: MCF7, 24 h. The procedure, abridged:
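MCF-7 (ATCC HTB-22) kept in MEM with 10% FBS, glutamine, pyruvate and nonessential amino acids plus 0.01 mg/mL bovine insulin at 37 °C, 5% CO2. Plated at 30000 cells/well for the 24 h exposure. Triplicate 10-point, 2-fold serial dilutions from 40 μg/mL were used, with DMSO ≤0.5%. MMS served as positive control. The MTT viability read-out gave the IC50.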

Some results are limits rather than exact numbers.

On to `CC[C@H](C)[C@@H](O)C(=O)O[C@@H](C(=O)O[C@@H](C(=O)O[C@@H](C(=O)OC[C@@H](O)[C@@H](O)[C@H](O)CO)[C@@H](C)CC)[C@@H](C)CC)[C@@H](C)CC`, for which the IC50 with MIA PaCa-2, in the experiment with HepG2 and with MCF7 was more than 65.7 µM in each case.
For `CC[C@H](C)[C@@H](O)C(=O)O[C@@H](C(=O)O[C@@H](C(=O)O[C@@H](C(=O)O[C@@H](C(=O)O[C@H](CO)[C@@H](O)[C@H](O)[C@H](O)CO)[C@@H](C)CC)[C@@H](C)CC)[C@@H](C)CC)[C@@H](C)CC`, the IC50 (in general, the concentration that inhibits the measured activity by half) with MIA PaCa-2 is more than 53.2 µM; with HepG2, 36.2 µM; in the experiment with MCF7, 18.3 µM.
`CC[C@H](C)[C@@H](O)C(=O)O[C@@H](C(=O)O[C@@H](C(=O)O[C@@H](C(=O)O[C@@H](C(=O)O[C@H](CO)[C@@H](O)[C@H](O)CO)[C@@H](C)CC)[C@@H](C)CC)[C@@H](C)CC)[C@@H](C)CC`: the IC50 in the experiment on MIA PaCa-2 was 36.4 µM; in the experiment with HepG2, 26.2 µM; with MCF7, 19 µM.
In the case of `CC[C@H](C)[C@@H](O)C(=O)O[C@@H](C(=O)O[C@@H](C(=O)O[C@@H](C(=O)O[C@@H](C(=O)OC[C@@H](O)[C@@H](O)CO)[C@@H](C)CC)[C@@H](C)CC)[C@@H](C)CC)[C@@H](C)CC`, the IC50 in the experiment with MIA PaCa-2 was more than 57.8 µM; with HepG2, 28.7 µM; in the experiment on MCF7, 11.1 µM.
Consider `CC[C@H](C)[C@@H](O)C(=O)O[C@@H](C(=O)O[C@@H](C(=O)O[C@@H](C(=O)O[C@@H](C(=O)O[C@@H]([C@H](O)[C@H](O)CO)[C@H](O)CO)[C@@H](C)CC)[C@@H](C)CC)[C@@H](C)CC)[C@@H](C)CC`, for which the results for the half-maximal inhibitory concentration (IC50) in the experiment with MIA PaCa-2, in the experiment on HepG2 and in the experiment on MCF7 were more than 53.2 µM, more than 53.2 µM and 27.8 µM, respectively.
As for `CC[C@H](C)[C@@H](O)C(=O)O[C@@H](C(=O)O[C@@H](C(=O)O[C@@H](C(=O)O[C@@H](C(=O)OC[C@@H](O)[C@@H](O)[C@H](O)CO)[C@@H](C)CC)[C@@H](C)CC)[C@@H](C)CC)[C@@H](C)CC`, the IC50 in the experiment with MIA PaCa-2 was more than 55.4 µM; in the experiment with HepG2, 29 µM; with MCF7 it was 15.6 µM.
Take `CC[C@H](C)[C@@H](O)C(=O)O[C@@H](C(=O)O[C@@H](C(=O)O[C@@H](C(=O)O[C@@H](C(=O)OC[C@@H](O)[C@@H](O)[C@H](O)[C@H](O)CO)[C@@H](C)CC)[C@@H](C)CC)[C@@H](C)CC)[C@@H](C)CC`: the figures for the IC50 with MIA PaCa-2, in the experiment with HepG2 and with MCF7 were more than 53.2 µM, more than 53.2 µM and 24.3 µM, respectively.
Turning to `COc1cccc2c1C(=O)c1c(O)c3c(c(O)c1C2=O)C[C@@](O)(C(=O)CO)C[C@@H]3O[C@H]1C[C@H](N)[C@H](O)[C@H](C)O1` [DOXORUBICIN], the results for the IC50 in the experiment with MIA PaCa-2 and in the experiment on HepG2 were 1.9 µM and 0.2 µM, respectively.
